From ChEMBL document CHEMBL1811805, “Molecular factors governing inhibition of arylimidamides against Leishmania: conservative computational modeling to improve chemotherapies” (Bioorg Med Chem, 2011)

Legend:
Leishmania donovani = assay: Antileishmanial activity against Leishmania donovani axenic amastigotes after 3 days by tetrazolium dye based spectrophotometric analysis at pH 5.5; assay type: functional, organism-based; settings: 72 h
Method in brief: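 Ld1s axenic amastigote-like L. donovani grown in potassium-based medium, pH 5.5, 37 °C; exposed to compounds for three days; tetrazolium dye added and read spectrophotometrically. IC50 (μM) averaged with standard errors, n ≥ 3.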

Leishmania amazonensis = assay: Antileishmanial activity against beta-lactamase transfected Leishmania amazonensis promastigotes infected in macrophages after 72 hrs by spectrophotometric analysis; assay type: functional, organism-based
Method in brief: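 Macrophages plated and adhered overnight; infected with β-lactamase-transfected L. amazonensis promastigotes (MOI 5:1) overnight; compounds added for 72 hours at 34 °C; nitrocefin in lysis buffer added for 3 to 5 hours further; absorbance read at 490 nm. IC50 (μM) averaged with standard errors, n ≥ 3.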

Row | SMILES | IC50 (Leishmania donovani) | IC50 (Leishmania amazonensis)
1 | N=C(Nc1ccc(-c2ccc(-c3ccc(NC(=N)c4c[nH]cn4)cc3OC3CCCC3)o2)c(OC2CCCC2)c1)c1c[nH]cn1 | 14000 nM | > 10000 nM
2 | N=C(Nc1ccc(-c2ccc(-c3ccc(NC(=N)c4cnccn4)cc3)o2)cc1)c1cnccn1 | > 100000 nM | > 10000 nM
3 | N=C(Nc1ncc(-c2ccc(-c3cnc(NC(=N)c4ccccn4)nc3)o2)cn1)c1ccccn1 | > 100000 nM | > 10000 nM
4 | N=C(Nc1ccc(-c2ccc(-c3ccc(NC(=N)c4ccccn4)cc3OCc3ccccc3)o2)c(OCc2ccccc2)c1)c1ccccn1 | 4500 nM | 510 nM
5 | N=C(Nc1ccc(-c2ccc(-c3ccc(NC(=N)c4ccccn4)nc3)o2)cn1)c1ccccn1 | > 50000 nM | > 10000 nM
6 | CNc1nc(C(=N)Nc2ccc(-c3ccc(-c4ccc(NC(=N)c5csc(NC)n5)cc4OC(C)C)o3)c(OC(C)C)c2)cs1 | 1300 nM | 300 nM
7 | Cc1cc(NC(=N)c2ccccn2)ccc1-c1ccc(-c2ccc(NC(=N)c3ccccn3)cc2C)o1 | 670 nM | 290 nM
8 | N=C(Nc1cnc(-c2ccc(-c3cnc(NC(=N)c4ccccn4)cn3)o2)cn1)c1ccccn1 | > 100000 nM | > 10000 nM
9 | N=C(Nc1ccc(-c2ccc(-c3ccc(NC(=N)c4ccccn4)cc3O)o2)c(O)c1)c1ccccn1 | 1500 nM | 960 nM
10 | N=C(Nc1ccc(-c2ccc(-c3ccc(NC(=N)c4ccccn4)cc3OC3CCCC3)o2)c(OC2CCCC2)c1)c1ccccn1 | 1400 nM | 170 nM
11 | N=C(Nc1ccc(-c2ccc(-c3ccc(NC(=N)c4ccc(Cl)cn4)cc3OC3CCCC3)o2)c(OC2CCCC2)c1)c1ccc(Cl)cn1 | > 100000 nM | > 10000 nM
12 | Cc1nc(C(=N)Nc2ccc(-c3ccc(-c4ccc(NC(=N)c5csc(C)n5)cc4OC(C)C)o3)c(OC(C)C)c2)cs1 | 1400 nM | 170 nM
13 | N=C(Nc1ccc(-c2ccc(-c3ccc(NC(=N)c4ccccn4)cc3Br)o2)c(Br)c1)c1ccccn1 | 1200 nM | 620 nM
14 | N/C(=N\c1ccc(-c2ccc(-c3ccc(/N=C(\N)c4ccccn4)cc3OC3CCNCC3)o2)c(OC2CCNCC2)c1)c1ccccn1 | 59000 nM | > 10000 nM
15 | CC(C)Oc1cc(NC(=N)c2ccccn2)ccc1-c1ccc(-c2ccc(NC(=N)c3ccccn3)cc2OC(C)C)s1 | 680 nM | 45 nM
16 | CC(C)Oc1cc(NC(=N)c2csc(N)n2)ccc1-c1ccc(-c2ccc(NC(=N)c3csc(N)n3)cc2OC(C)C)o1 | 21000 nM | 1700 nM
17 | Cc1cccc(C(=N)Nc2ccc(-c3ccc(-c4ccc(NC(=N)c5cccc(C)n5)cc4C)o3)c(C)c2)n1 | > 50000 nM | 3100 nM
18 | Cc1c(-c2ccc(NC(=N)c3ccccn3)cc2)oc(-c2ccc(NC(=N)c3ccccn3)cc2)c1C | 370 nM | 110 nM
19 | N=C(Nc1ccc(-c2ccc(-c3ccc(NC(=N)c4ccccn4)cc3F)o2)c(F)c1)c1ccccn1 | 4200 nM | 1400 nM
20 | CC(=O)N(C)c1nc(C(=N)Nc2ccc(-c3ccc(-c4ccc(NC(=N)c5csc(N(C)C(C)=O)n5)cc4OC(C)C)o3)c(OC(C)C)c2)cs1 | 3600 nM | 810 nM
21 | CC(=O)Nc1nc(C(=N)Nc2ccc(-c3ccc(-c4ccc(NC(=N)c5csc(NC(C)=O)n5)cc4OC(C)C)o3)c(OC(C)C)c2)cs1 | > 100000 nM | 220 nM
22 | Cc1ccc(C(=N)Nc2ccc(-c3ccc(-c4ccc(NC(=N)c5ccc(C)cn5)cc4C)o3)c(C)c2)nc1 | 840 nM | 160 nM
23 | N=C(Nc1ccc(-c2ccc(-c3ccc(NC(=N)c4ccccn4)cc3Cl)o2)c(Cl)c1)c1ccccn1 | 2000 nM | 560 nM
24 | CC(C)Oc1cc(NC(=N)c2ccc(N3CCCC3)cn2)ccc1-c1ccc(-c2ccc(NC(=N)c3ccc(N4CCCC4)cn3)cc2OC(C)C)o1 | 1900 nM | 270 nM
25 | N=C(Nc1ccc(-c2ccc(-c3ccc(NC(=N)c4ccccn4)cc3)o2)cc1)c1ccccn1 | 1600 nM | 530 nM
26 | N=C(Nc1ccc(-c2ccc(-c3ccc(NC(=N)c4ccc(Br)cn4)cc3OC3CCCC3)o2)c(OC2CCCC2)c1)c1ccc(Br)cn1 | > 100000 nM | > 10000 nM
27 | CC(=N)Nc1ccc(-c2ccc(-c3ccc(NC(C)=N)cc3OC3CCCC3)o2)c(OC2CCCC2)c1 | 41000 nM | 4700 nM
28 | N=C(Nc1ccc(-c2cc(-c3ccccc3)c(-c3ccc(NC(=N)c4ccccn4)cc3)o2)cc1)c1ccccn1 | 1700 nM | 110 nM
29 | CC(C)N1CCC(Oc2cc(NC(=N)c3ccccn3)ccc2-c2ccc(-c3ccc(NC(=N)c4ccccn4)cc3OC3CCN(C(C)C)CC3)o2)CC1 | 28000 nM | 2100 nM

Other lines, results leading:

Row | IC50 (Leishmania donovani) | IC50 (Leishmania amazonensis) | SMILES
30 | 7900 nM | 320 nM | CC(C)CCOc1cc(NC(=N)c2ncccn2)ccc1-c1ccc(-c2ccc(NC(=N)c3ncccn3)cc2OCCC(C)C)o1
31 | 2500 nM | 590 nM | CC(C)Oc1cc(NC(=N)c2ccc(F)cn2)ccc1-c1ccc(-c2ccc(NC(=N)c3ccc(F)cn3)cc2OC(C)C)o1
32 | 23000 nM | > 10000 nM | CC(C)COc1cc(NC(=N)c2c[nH]cn2)ccc1-c1ccc(-c2ccc(NC(=N)c3c[nH]cn3)cc2OCC(C)C)o1
33 | 1100 nM | 1100 nM | CC(C)Oc1cc(NC(=N)c2cccnn2)ccc1-c1ccc(-c2ccc(NC(=N)c3cccnn3)cc2OC(C)C)o1
34 | 16000 nM | 900 nM | CC(C)Oc1cc(NC(=N)c2ccc[nH]2)ccc1-c1ccc(-c2ccc(NC(=N)c3ccc[nH]3)cc2OC(C)C)o1
35 | 20000 nM | 3700 nM | CC(C)Oc1cc(NC(=N)c2cnccn2)ccc1-c1ccc(-c2ccc(NC(=N)c3cnccn3)cc2OC(C)C)o1
36 | 5800 nM | 740 nM | CC(C)Oc1cc(NC(=N)c2ccn(C)n2)ccc1-c1ccc(-c2ccc(NC(=N)c3ccn(C)n3)cc2OC(C)C)o1
37 | 550 nM | 700 nM | CC(C)Oc1cc(NC(=N)c2ncccn2)ccc1-c1ccc(-c2ccc(NC(=N)c3ncccn3)cc2OC(C)C)o1
38 | 530 nM | 370 nM | COc1cc(NC(=N)c2ccccn2)ccc1-c1ccc(-c2ccc(NC(=N)c3ccccn3)cc2OC)o1
39 | 4500 nM | 2700 nM | COc1cccc(C(=N)Nc2ccc(-c3ccc(-c4ccc(NC(=N)c5cccc(OC)n5)cc4OC(C)C)o3)c(OC(C)C)c2)n1
40 | 2400 nM | 490 nM | CC(C)COc1cc(NC(=N)c2ncccn2)ccc1-c1ccc(-c2ccc(NC(=N)c3ncccn3)cc2OCC(C)C)o1
41 | 1000 nM | 130 nM | COc1ccc(C(=N)Nc2ccc(-c3ccc(-c4ccc(NC(=N)c5ccc(OC)cn5)cc4OC(C)C)o3)c(OC(C)C)c2)nc1
42 | 28000 nM | > 10000 nM | CC(C)Oc1cc(NC(=N)c2ccc(Br)cn2)ccc1-c1ccc(-c2ccc(NC(=N)c3ccc(Br)cn3)cc2OC(C)C)o1
43 | 1100 nM | 95 nM | CC(C)COc1cc(NC(=N)c2ccccn2)ccc1-c1ccc(-c2ccc(NC(=N)c3ccccn3)cc2OCC(C)C)o1
44 | 1000 nM | 370 nM | CC(C)Oc1cc(NC(=N)c2ncc[nH]2)ccc1-c1ccc(-c2ccc(NC(=N)c3ncc[nH]3)cc2OC(C)C)o1
45 | 31000 nM | 5000 nM | CC(C)Oc1cc(NC(=N)c2cn(C)cn2)ccc1-c1ccc(-c2ccc(NC(=N)c3cn(C)cn3)cc2OC(C)C)o1
46 | 1100 nM | 250 nM | N=C(Nc1ccc(-c2ccc(-c3ccc(NC(=N)c4ccccn4)cc3OCC(F)(F)F)o2)c(OCC(F)(F)F)c1)c1ccccn1
47 | > 50000 nM | > 10000 nM | CC(C)COc1cc(NC(=N)c2ccc(Br)cn2)ccc1-c1ccc(-c2ccc(NC(=N)c3ccc(Br)cn3)cc2OCC(C)C)o1
48 | 5100 nM | > 10000 nM | CC(C)CCOc1cc(NC(=N)c2ccccn2)ccc1-c1ccc(-c2ccc(NC(=N)c3ccccn3)cc2OCCC(C)C)o1
49 | 28000 nM | > 10000 nM | CC(C)(C)CCOc1cc(NC(=N)c2ccccn2)ccc1-c1ccc(-c2ccc(NC(=N)c3ccccn3)cc2OCCC(C)(C)C)o1
50 | > 100000 nM | 5500 nM | COC(=O)[C@H](N)CCOc1cc(NC(=N)c2ccccn2)ccc1-c1ccc(-c2ccc(NC(=N)c3ccccn3)cc2OCC[C@H](N)C(=O)OC)s1
51 | 820 nM | 640 nM | CC(C)Oc1cc(NC(=N)c2ccc(N)cn2)ccc1-c1ccc(-c2ccc(NC(=N)c3ccc(N)cn3)cc2OC(C)C)o1
52 | 5600 nM | > 10000 nM | CC(C)Oc1cc(NC(=N)c2ccc(Cl)cn2)ccc1-c1ccc(-c2ccc(NC(=N)c3ccc(Cl)cn3)cc2OC(C)C)o1
53 | 1500 nM | 210 nM | N=C(Nc1ccc(-c2ccc(-c3ccc(NC(=N)c4ncccn4)cc3OC3CCCC3)o2)c(OC2CCCC2)c1)c1ncccn1
